Assay results from ChEMBL document CHEMBL1764966, “Trigonosins A-F, daphnane diterpenoids from Trigonostemon thyrsoideum” (J Nat Prod, 2011).
Counter-ions that a name gives are not always drawn.

Key:
Assay type in all cases: functional, cell-based
[1] = tested on: HL-60; assay: Cytotoxicity against human HL60 cells assessed as inhibition of cell proliferation after 72 hrs by MTT assay; conditions: HL-60, 72 h
In short: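 HL-60 promyelocytic leukemia cells were plated 24 h ahead, then exposed continuously to varying compound concentrations for 72 h. Proliferation inhibition was determined by MTT assay. Adriamycin served as the positive control.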

[2] = tested on: A549; assay: Cytotoxicity against human A549 cells assessed as inhibition of cell proliferation after 72 hrs by SRB assay; conditions: A549, 72 h
In short: (§1)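 Sulforhodamine B (SRB) read-out of proliferation inhibition. Cells (A549 lung adenocarcinoma; MCF-7 breast cancer) were seeded 24 h before treatment, then exposed continuously to a range of compound concentrations for 72 h. Inhibition rates were derived from the SRB signal. Adriamycin served as the positive control.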

[3] = tested on: MCF7; assay: Cytotoxicity against human MCF7 cells assessed as inhibition of cell proliferation after 72 hrs by SRB assay; conditions: MCF7, 72 h; in short: as §1

Compound	IC50 [1] [µM]	IC50 [2] [µM]	IC50 [3] [µM]
COc1cccc2c1C(=O)c1c(O)c3c(c(O)c1C2=O)C[C@@](O)(C(=O)CO)C[C@@H]3O[C@H]1C[C@H](N)[C@H](O)[C@H](C)O1 [DOXORUBICIN HYDROCHLORIDE]	0.13	0.41	0.15
C[C@H]1[C@@H]2CC[C@@H]1[C@@H](OC(=O)c1ccccc1)/C=C/C=C/C(=O)O[C@H]1[C@@H](C)C[C@@H]3[C@]1(O)[C@H](O)[C@@]1(CO)O[C@H]1[C@H]1[C@H]4OC5(c6ccccc6)O[C@@H]([C@@H](C)[C@@]13O5)[C@@]4(O)[C@](C)(O)C2 [REDIOCIDE C]	> 10	> 10	> 10
C=C(C)[C@@]12OC3(c4ccccc4)O[C@@H]1[C@@H]1[C@@H]4O[C@]4(C)[C@@H](O)[C@]4(O)C(=O)C(C)=C[C@H]4[C@@]1(O3)[C@H](C)[C@@H]2OC(=O)c1ccccc1 [TRIGOXYPHIN A]	> 10	> 10	> 10
C=C(C)[C@@]1(OC(=O)c2ccccc2)[C@H](OC(C)=O)[C@@H]2[C@H](OC(C)=O)[C@]3(C)O[C@@]4([C@@H]3O)[C@@H](O)[C@@H](C)C[C@H]4[C@@]2(O)[C@H](C)[C@@H]1OC(C)=O [TRIGONOSIN D]	> 10	> 10	> 10
C=C(C)[C@@]12OC3(c4ccccc4)O[C@@H]1[C@@H]1[C@@H]4O[C@]4(C)[C@@H](O)[C@]4(O)C(=O)[C@@H](C)C[C@H]4[C@@]1(O3)[C@H](C)[C@@H]2OC(=O)c1ccccc1 [TRIGOXYPHIN B]	> 10	> 10	> 10
C[C@H]1[C@@H]2CC[C@@H]1[C@H](OC(=O)c1ccccc1)/C=C/C=C/C(=O)O[C@H]1[C@@H](C)C[C@@H]3[C@]1(O)[C@H](O)[C@@]1(CO)O[C@H]1[C@H]1[C@H]4OC5(c6ccccc6)O[C@@H]([C@@H](C)[C@@]13O5)[C@@]4(O)[C@](C)(O)C2 [TRIGONOSIN E]	> 10	> 10	> 10
C[C@H]1[C@@H]2CC[C@@H]1[C@@H](OC(=O)c1ccccc1)/C=C/C=C\C(=O)O[C@H]1[C@@H](C)C[C@@H]3[C@]1(O)[C@H](O)[C@@]1(CO)O[C@H]1[C@H]1[C@H]4OC5(c6ccccc6)O[C@@H]([C@@H](C)[C@@]13O5)[C@@]4(O)[C@](C)(O)C2 [TRIGONOSIN F]	> 10	> 10	> 10
CC(C)CC(=O)O[C@H]1/C=C/C=C/C(=O)O[C@H]2[C@@H](C)C[C@@H]3[C@]2(O)[C@H](O)[C@@]2(CO)O[C@H]2[C@H]2[C@H]4OC5(c6ccccc6)O[C@@H]([C@@H](C)[C@@]23O5)[C@@]4(O)[C@](C)(O)C[C@H]2CC[C@H]1[C@H]2C [REDIOCIDE A]	> 10	> 10	> 10
C=C(C)[C@@]12OC3(c4ccccc4)O[C@@H]1[C@@H]1[C@@H]4O[C@]4(C)[C@@H](O)[C@@]4(O)[C@@H](C[C@H](C)[C@@H]4O)[C@@]1(O3)[C@H](C)[C@@H]2OC(=O)c1ccccc1 [TRIGONOSIN A]	> 10	> 10	> 10
C=C(C)[C@@]12OC3(c4ccccc4)O[C@@H]1[C@@H]1[C@@H]4O[C@]4(CO)[C@@H](O)[C@@]4(O)[C@@H](C[C@H](C)[C@@H]4O)[C@@]1(O3)[C@H](C)[C@@H]2OC(=O)c1ccccc1 [TRIGONOSIN B]	> 10	> 10	> 10
C=C(C)[C@@]12OC3(c4ccccc4)O[C@@H]1[C@@H]1[C@H](O)[C@@](C)(O)[C@@H](O)[C@@]4(O)[C@@H](C[C@H](C)[C@@H]4O)[C@@]1(O3)[C@H](C)[C@@H]2OC(=O)c1ccccc1 [TRIGONOSIN C]	> 10	> 10	> 10
